pIC50: −log10 of the molar value.
Legend:
[1] = system: Trypanosoma cruzi; assay: Antitrypanosomal activity against bloodstream form of Trypanosoma cruzi Y trypomastigotes infected in Swiss mouse; assay type: functional, organism-based
[2] = system: Trypanosoma cruzi; assay: Antitrypanosomal activity against Trypanosoma cruzi Tulahuen C2C4 intracellular amastigotes infected in rat L6 cells after 4 days by photometry; assay type: functional, organism-based; settings: Tulahuen C2C4, L6, 96 h
Procedure, shortened: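 L6 rat myoblasts seeded at 2000 cells/well in RPMI 1640 with 10% FBS and 2 mM L-glutamine; after 24 h infected with 5000 T. cruzi Tulahuen C2C4 LacZ trypomastigotes. At 48 h medium replaced with seven 3-fold serial drug dilutions spanning 0.123 to 90 µg/mL.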

[3] = Selectivity index, ratio of IC50 for mouse J774 cells to IC50 for bloodstream form of Trypanosoma cruzi trypomastigote; assay type: toxicity, cell-based; settings: read-out: Ratio IC50
[4] = target: T1, Cruzipain (Trypanosoma cruzi, UniProt P25779); assay: Inhibition of Trypanosoma cruzi C-terminally truncated cruzain expressed in Escherichia coli using Z-Phe-Arg-AMC as substrate incubated for 5 mins prior to substrate addition by spectrofluorometry
T1 sequence (P25779 whole entry, the tested form may be a part): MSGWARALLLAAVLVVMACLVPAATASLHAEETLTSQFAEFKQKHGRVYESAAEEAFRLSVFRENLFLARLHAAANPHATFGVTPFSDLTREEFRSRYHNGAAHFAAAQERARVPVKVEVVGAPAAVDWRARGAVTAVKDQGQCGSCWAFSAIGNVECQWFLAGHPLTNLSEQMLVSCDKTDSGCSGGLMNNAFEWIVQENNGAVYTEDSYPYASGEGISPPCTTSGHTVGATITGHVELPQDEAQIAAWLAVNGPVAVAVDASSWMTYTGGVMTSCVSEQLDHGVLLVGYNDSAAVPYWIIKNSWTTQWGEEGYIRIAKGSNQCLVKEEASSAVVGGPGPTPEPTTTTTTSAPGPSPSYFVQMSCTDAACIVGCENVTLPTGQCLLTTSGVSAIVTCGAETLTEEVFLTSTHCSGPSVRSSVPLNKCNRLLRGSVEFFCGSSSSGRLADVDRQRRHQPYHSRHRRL
Procedure, shortened: (§1)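 Purified C-terminally truncated cruzain from E. coli (M15 or DH5a), 0.64 nM, in 50 mM sodium phosphate, 100 mM NaCl, 5 mM EDTA, 5 mM DTT, pH 6.5, preincubated with inhibitor 5 min at room temperature before Z-Phe-Arg-AMC. AMC release followed by fluorescence (ex 355, em 460 nm). IC₅₀ by nonlinear regression from ≥7 concentrations giving 20–85% inhibition, relative to uninhibited activity.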

[5] = system: J774; assay: Cytotoxicity against mouse J774 cells after 18 hrs by MTT assay; assay type: cell-based; settings: J774, 18 h
Procedure, shortened: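 J774 macrophages plated at 2.5 × 10⁶ cells/mL for 1 h (5% CO₂, 37 °C), non-adherent cells washed off with RPMI 1640. Adherent cells exposed to compounds (0.1–[…]), medium alone or 3% Tween 20 in triplicate for 18 h; MTT added for 4 h, formazan dissolved in DMSO, absorbance at 540 nm; LC₅₀ reported.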

[6] = target: T1, Cruzipain; assay: Inhibition of Trypanosoma cruzi cruzain; procedure, shortened: as §1

| pIC50 [1] | pIC50 [2] | pIC50 [4] | pIC50 [6] | Compound | selectivity ratio [3] | pIC50 [5] |
| --- | --- | --- | --- | --- | --- | --- |
| < 2.96 | < 4.00 |  |  | O=C(/C=C/c1ccccc1)N/N=C/c1ccccc1 |  |  |
| < 2.96 | < 4.00 |  |  | O=C(/C=C/c1ccccc1)N/N=C/c1ccc(F)cc1 |  |  |
| < 2.96 | < 4.00 |  |  | O=C(/C=C/c1ccccc1)N/N=C/c1ccc(Cl)cc1 |  |  |
| < 2.96 |  |  |  | O=C(/C=C/c1ccccc1)N/N=C/c1ccc(Br)cc1 |  |  |
| < 2.96 | 4.09 |  |  | O=C(/C=C/c1ccccc1)N/N=C/c1ccc([N+](=O)[O-])cc1 |  |  |
| < 2.96 | < 4.00 |  |  | COc1ccc(/C=N/NC(=O)/C=C/c2ccccc2)cc1 |  |  |
| < 2.96 | < 4.00 |  |  | O=C(/C=C/c1ccccc1)N/N=C/c1ccc(O)cc1 |  |  |
| 5.23 | 5.18 | 4.28 |  | O=C(/C=C/c1ccccc1)N/N=C/c1ccccc1O | 71 | 3.38 |
| 3.97 | < 4.00 |  |  | O=C(/C=C/c1ccccc1)N/N=C/c1ccc(O)c(O)c1 |  |  |
| < 2.96 | 4.21 |  |  | O=C(/C=C/c1ccccc1)N/N=C/c1ccc2c(c1)OCO2 |  |  |
| < 2.96 | < 4.00 |  |  | COc1ccc(/C=N/NC(=O)/C=C/c2ccccc2)cc1OC |  |  |
| < 2.96 | < 4.00 |  |  | COc1ccc(/C=N/NC(=O)/C=C/c2ccccc2)cc1O |  |  |
| 3.90 | 4.14 |  |  | COc1cc(/C=N/NC(=O)/C=C/c2ccccc2)ccc1O |  |  |
| 4.15 | 4.15 |  |  | COc1cc(/C=N/NC(=O)/C=C/c2ccccc2)cc(OC)c1OC |  |  |
| < 2.96 | 4.40 |  |  | COc1cc(/C=N/NC(=O)/C=C/c2ccccc2)cc([N+](=O)[O-])c1O |  |  |
| 5.25 |  | 4.13 |  | O=C(/C=C/c1ccc2c(c1)OCO2)N/N=C/c1ccccc1O | 50 | 3.55 |

| pIC50 [1] | pIC50 [2] | pIC50 [4] | pIC50 [6] | Compound | selectivity ratio [3] | pIC50 [5] |
| --- | --- | --- | --- | --- | --- | --- |
| < 2.96 |  |  |  | COc1cc(/C=N/NC(=O)/C=C/c2ccc3c(c2)OCO3)cc([N+](=O)[O-])c1O |  |  |
| 4.10 |  |  |  | COc1cc(/C=C/C(=O)N/N=C/c2ccccc2O)cc(OC)c1OC |  |  |
| 4.74 |  | 4.34 |  | COc1cc(/C=N/NC(=O)/C=C/c2cc(OC)c(OC)c(OC)c2)cc([N+](=O)[O-])c1O | 134 | 2.62 |
| 4.77 |  | 4.08 |  | COc1cc(/C=C/C(=O)N/N=C/c2ccccc2O)cc([N+](=O)[O-])c1OC | 32 | 3.26 |
| 4.80 |  | 4.35 |  | COc1cc(/C=N/NC(=O)/C=C/c2cc(OC)c(OC)c([N+](=O)[O-])c2)cc([N+](=O)[O-])c1O | 116 | 2.73 |
| 4.19 |  |  |  | COc1ccc(/C=C/C(=O)N/N=C/c2ccccc2O)cc1OC |  |  |
| < 2.96 |  |  |  | COc1ccc(/C=C/C(=O)N/N=C/c2cc(OC)c(O)c([N+](=O)[O-])c2)cc1OC |  |  |
| 4.10 |  |  |  | COc1cc(/C=C/C(=O)N/N=C/c2ccccc2)cc([N+](=O)[O-])c1O |  |  |
| 4.74 |  | < 4.00 |  | O=C(CCc1ccccc1)N/N=C/c1ccccc1O | 90 | 2.79 |
| < 2.96 |  |  |  | COc1cc(/C=N/NC(=O)CCc2ccccc2)cc([N+](=O)[O-])c1O |  |  |
| 4.03 |  |  |  | O=C(N/N=C/c1ccccc1O)c1ccc2ccccc2c1 |  |  |
| 4.03 |  |  |  | COc1cc(/C=N/NC(=O)c2ccc3ccccc3c2)cc([N+](=O)[O-])c1O |  |  |
|  |  |  | 6.22 | COc1ccc2cc(O)c(C(=O)N/N=C/c3c(O)ccc4ccccc34)cc2c1 |  |  |
|  |  |  | 4.70 | O=C(/C=C/c1ccc2c(c1)OCO2)c1ccc(Br)cc1 |  |  |
| 4.97 | 6.91 |  |  | O=C(Cn1ccnc1[N+](=O)[O-])NCc1ccccc1 [BENZNIDAZOLE] | 356 | 2.42 |
